# Tests used:
# Clostridioides difficile [1] = test: Antibacterial activity against Clostridium difficile 8260 incubated for 46 hrs in anaerobic condition by CLSI-based broth microdilution assay; format: functional
# Clostridioides difficile [2] = test: Antibacterial activity against Clostridium difficile ATCC 9689 incubated for 46 hrs in anaerobic condition by CLSI-based broth microdilution assay; format: functional; conditions: ATCC 9689 = DSM 1296
# Clostridioides difficile [3] = test: Antibacterial activity against Clostridium difficile 8264 incubated for 46 hrs in anaerobic condition by CLSI-based broth microdilution assay; format: functional
# [4] = tested on: Mycobacterium tuberculosis; test: Antimycobacterial activity against recombinant Mycobacterium tuberculosis H37Rv expressed in green fluorescence protein by measuring increase in fluorescence after 10 days in presence of middlebrook 7H9/OADC medium by GFP reporter gene assay; format: functional; conditions: 240 h, time 10 day
# Clostridioides difficile [5] = test: Antibacterial activity against Clostridium difficile 5680 incubated for 46 hrs in anaerobic condition by CLSI-based broth microdilution assay; format: functional
# Clostridioides difficile [6] = test: Antibacterial activity against Clostridium difficile BAA-1805 incubated for 46 hrs in anaerobic condition by CLSI-based broth microdilution assay; format: functional
# [7] = Aqueous solubility of the compound in phosphate buffer at pH 7 after 5 hrs by UHPLC analysis; format: physicochemical
# Method in brief: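 Solid added to 1.0 mL pH 7 phosphate buffer containing 50 µg/mL caffeine internal standard until saturated. Stirred 5 h at room temperature, passed through a 0.22 µm filter, then run on C18 UHPLC with a water/MeCN + 0.1 % HCOOH gradient. Analyte/IS peak-area ratio was converted to concentration using a linear calibration from MeOH standards at 50–500 µg/mL.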
# Staphylococcus aureus [8] = test: Antibacterial activity against Staphylococcus aureus ATCC 29213 incubated overnight by broth dilution method; format: functional
# Method in brief: (§1)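 Strains pre-grown overnight at 37 °C on Mueller Hinton II agar; CLSI broth dilution, inoculum about 7.5 × 10^5 CFU/well. Compounds taken from 1.0 mg/mL stocks in 50 % methanol/H2O, diluted in H2O as 2-fold series. Plates held at 37 °C overnight; MIC read visually as lowest concentration with no growth.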
# Clostridioides difficile [9] = test: Antibacterial activity against Clostridium difficile 8290 incubated for 46 hrs in anaerobic condition by CLSI-based broth microdilution assay; format: functional
# Bacillus subtilis = test: Antibacterial activity against Bacillus subtilis DSM3256 incubated overnight by broth dilution method; format: functional; method in brief: as §1
# Clostridioides difficile [10] = test: Antibacterial activity against Clostridium difficile BAA-1875 incubated for 46 hrs in anaerobic condition by CLSI-based broth microdilution assay; format: functional
# Clostridioides difficile [11] = test: Antibacterial activity against Clostridium difficile ATCC 700057 incubated for 46 hrs in anaerobic condition by CLSI-based broth microdilution assay; format: functional
# Clostridioides difficile [12] = test: Antibacterial activity against Clostridium difficile ATCC 43255 incubated for 46 hrs in anaerobic condition by CLSI-based broth microdilution assay; format: functional
# Clostridioides difficile [13] = test: Antibacterial activity against Clostridium difficile 8282 incubated for 46 hrs in anaerobic condition by CLSI-based broth microdilution assay; format: functional
# Staphylococcus aureus [14] = test: Antibacterial activity against Staphylococcus aureus by CLSI-based broth microdilution method; format: functional
# Method in brief: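 S. aureus ATCC29213 grown overnight at 37 °C on MH II agar. MIC by CLSI broth dilution at about 7.5 × 10^5 CFU/well. Compounds diluted 2-fold in water from 1.0 mg/mL stocks in 50% methanol. Plates incubated overnight at 37 °C. MIC is the lowest concentration with no growth, read by eye.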
# Clostridioides difficile [15] = test: Antibacterial activity against Clostridium difficile incubated for 48 hrs by microbroth dilution method; format: functional
# Method in brief: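 Per CLSI, anaerobic broth microdilution in Brucella broth with hemin, vitamin K and 5% laked horse blood. Isolates pre-grown anaerobically on supplemented Brucella blood agar, 35–37 °C, 44–48 h. Inoculum at 0.5 McFarland, diluted 1:10. 2-fold drug series from DMSO, 16–0.015 µg/mL. Incubated anaerobically at 35–37 °C and read at 46 h. MIC is the lowest concentration inhibiting visible growth.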
# Clostridioides difficile [16] = test: Antibacterial activity against Clostridium difficile under anaerobic condition by CLSI-based broth microdilution assay; format: functional
# Method in brief: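 Isolates streaked on Brucella agar with hemin, vitamin K and 5% sheep blood, anaerobic 35–37°C, 44–48 h. CLSI broth microdilution in Brucella broth with hemin, vitamin K, 5% laked horse blood. Test agents in DMSO, 2-fold series, 16–0.015 µg/mL. Inoculum from a 0.5 McFarland suspension diluted 1:10. Incubated anaerobically 35–37°C, read at 46 h; MIC = lowest concentration inhibiting visible growth.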
Structure (SMILES),MIC (Clostridioides difficile [1]),MIC (Clostridioides difficile [2]),MIC (Clostridioides difficile [3]),MIC90 [4],MIC (Clostridioides difficile [5]),MIC (Clostridioides difficile [6]),solubility at 5 h [7],MIC (Staphylococcus aureus [8]),MIC (Clostridioides difficile [9]),MIC (Bacillus subtilis),MIC (Clostridioides difficile [10]),MIC (Clostridioides difficile [11]),MIC (Clostridioides difficile [12]),MIC (Clostridioides difficile [13]),MIC (Staphylococcus aureus [14]),MIC (Clostridioides difficile [15]),MIC (Clostridioides difficile [16])
CCc1c(Cl)c(OCCCn2cc(CCN3CCC(N)CC3)nn2)c(Cl)c(OCCCn2cc(CCN3CCC(N)CC3)nn2)c1C(=O)O[C@@H]1[C@@H](O)[C@@H](OC)[C@@H](OC/C2=C\C=C\C[C@H](O)/C(C)=C/[C@H](CC)[C@@H](O[C@@H]3OC(C)(C)[C@@H](OC(=O)C(C)C)[C@H](O)[C@@H]3O)/C(C)=C/C(C)=C/C[C@@H]([C@@H](C)O)OC2=O)O[C@H]1C,> 16 µg/mL,> 16 µg/mL,> 16 µg/mL,16 µg/mL,> 16 µg/mL,> 16 µg/mL,451 µg/mL,> 64 µg/mL,> 16 µg/mL,8 µg/mL,> 16 µg/mL,> 16 µg/mL,> 16 µg/mL,> 16 µg/mL,,,
CCc1c(Cl)c(O)c(Cl)c(O)c1C(=O)O[C@@H]1[C@@H](O)[C@@H](OC)[C@@H](OC/C2=C\C=C\C[C@H](O)/C(C)=C/[C@H](CC)[C@@H](O[C@@H]3OC(C)(C)[C@@H](OC(=O)C(C)C)[C@H](O)[C@@H]3O)/C(C)=C/C(C)=C/C[C@@H]([C@@H](C)O)OC2=O)O[C@H]1C,0.06 µg/mL,≤ 0.015 µg/mL,0.12 µg/mL,0.25 µg/mL,0.06 µg/mL,0.12 µg/mL,84 µg/mL,8 µg/mL,0.03 µg/mL,8 µg/mL,0.03 µg/mL,0.03 µg/mL,0.03 µg/mL,0.03 µg/mL,2 µg/mL,0.25 µg/mL,0.012 µg/mL

# — ChEMBL document CHEMBL4665898, “Semisynthetic Analogs of the Antibiotic Fidaxomicin-Design, Synthesis, and Biological Evaluation” (ACS Med Chem Lett, 2020)
